Laboratory results reported in the RNAGym collection of RNA variant scans (doi:10.1126/science.aae0568).
Variants at the floor of the assay were thinned out.

B1: tRNA (parent)
chain: GUUCCGUUGGCGUAAUGGUAACGCGUCUCCCUCCUAAGGAGAAGACUGCGGGUUCGAGUCCCGUACGGAACG

Variants of: B1
Test: yeast fitness relative to wild type (ratio to wild type); higher = fitter; tRNA-Arg(CCU), competitive growth, 37 C, YPD
How it was run: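 Variants of the tRNA-Arg(CCU) gene were chemically synthesised with a 3% per-site mutation rate across 69 sites and placed at the native genomic locus in Saccharomyces cerevisiae. Six parallel replicates of the pooled strains were competed in YPD at 37°C for 24 hours, and gene amplicons from the start and end populations were read by 100-nucleotide paired-end sequencing. Darwinian fitness relative to wild type was derived from changes in genotype frequencies. Genotypes required ≥ 100 starting reads, and estimates < 0.5 were set to 0.5.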

Row | Variant | yeast fitness
1 | U2C C30G C33A A65C | ≤ 0.5
2 | U2C A43U G50A U54G C62U | ≤ 0.5
3 | U2C C11U G12A A15G U54C C66U G68C A69U | ≤ 0.5
4 | U2C A37U G52A | ≤ 0.5
5 | U2C C5G C46U G58A | 0.611
6 | U2C C4G G6C G18A C24U C27A U35C G41A U47C | ≤ 0.5
7 | U2C A40G C61A | ≤ 0.5
8 | U2C C11U A21C U26C C34A A45U C46A G50A U54C C55G | ≤ 0.5
9 | U2C G12C A14G C29U | ≤ 0.5
10 | U2C C27A A65G | 0.632
11 | U2C C11U A65C | 0.583
12 | U2C A37G G68C | ≤ 0.5
13 | U2C G12A G18C C33U C60A | ≤ 0.5
14 | U2C C11G C24A | 0.665
15 | U2C A45G C49G | ≤ 0.5
16 | U2C C31G U35A G63A | ≤ 0.5
17 | U2C A40U U54A | ≤ 0.5
18 | U2C A21G A36G G38C | ≤ 0.5
19 | U2C A15C G23C C31A | ≤ 0.5
20 | U2C C5A C24A U64G | ≤ 0.5
21 | U2C C34U A65U | 0.6
22 | U2C A43U | 0.989
23 | U2C C34G | 0.62
24 | U2C G23C C31G C33U A42G G50U G52C G58C | ≤ 0.5

Row | Variant | yeast fitness
25 | U2C C62U | 0.882
26 | U2C C62A | 0.677
27 | U2C C46U C66U | 0.779
28 | U2C A42G G63A | 0.543
29 | U2C A36C G39A A57U | 0.539
30 | U2C C11A U32C | ≤ 0.5
31 | U2C A15C C55G A57C | 0.512
32 | U2C A43U G48A C61G A70C | ≤ 0.5
33 | U2C A21G C33G U35C U59A A69U | ≤ 0.5
34 | U2C G18A | 0.806
35 | U2C G18C | 0.723
36 | U2C C55G | 0.583
37 | U2C C4A C29G | 0.704
38 | U2C C30G C31G C46G U54A | ≤ 0.5
39 | U2C A14G G18A G41A A69C | ≤ 0.5
40 | U2C C31A | 0.879
41 | U2C C31G | 1.04
42 | U2C C31U | 0.892
43 | U2C C29U G38C A43U U53G G63C | ≤ 0.5
44 | U2C A42G A45C C61G | ≤ 0.5
45 | U2C A69U | 0.96
46 | U2C A69C | 0.872
47 | U2C G17A A37C A65G | 0.539
48 | U2C G9C C24U U26G | ≤ 0.5

Row | Variant | yeast fitness
49 | U2C G17C G23A G52A C61U | ≤ 0.5
50 | U2C A42C U54A G67C A69U | ≤ 0.5
51 | U2C A37U G48A C61U | ≤ 0.5
52 | U2C A70U | 1.06
53 | U2C G9C U13C G68C | ≤ 0.5
54 | U2C C4U G48A | 0.538
55 | U2C G12A A15G | ≤ 0.5
56 | U2C A21C A42U U54A | ≤ 0.5
57 | U2C G9A U16C | 0.602
58 | U2C A20G C30U | 0.576
59 | U2C C27A | 0.749
60 | U2C G17C G23A C49G | ≤ 0.5
61 | U2C C30U | 0.967
62 | U2C C30A | 0.89
63 | U2C A20U C61A G67A | ≤ 0.5
64 | U2C G12A | 0.993
65 | U2C A40C C66U | 0.524
66 | U2C G48A A69C | 0.705
67 | U2C C24G U53G A57G | ≤ 0.5
68 | U2C C22G C31U C60U C61U | 0.527
69 | U2C G6A C11U | 0.587
70 | U2C C4A G23A C61A | ≤ 0.5
71 | U2C C5G C30G G44A | ≤ 0.5
72 | U2C A20G C27G A37C G38C A43G C55A | ≤ 0.5

Row | Variant | yeast fitness
73 | U2C A43G C49A A57U | ≤ 0.5
74 | U2C A21U U32A A40C G56C | ≤ 0.5
75 | U2C C5G G9A A15U A69U | ≤ 0.5
76 | U2C C29A U53C C62A G67A | ≤ 0.5
77 | U2C G12C C34A A40C | ≤ 0.5
78 | U2C A14U A21U | 0.596
79 | U2C C11G C46A A70C | ≤ 0.5
80 | U2C A45U C46G G58C U59C A65G C66G | 0.628
81 | U2C A20G C22U C24A A69G | ≤ 0.5
82 | U2C G38A A70G | 0.541
83 | U2C A40G G68C | 0.571
84 | U2C C24A U26A U47C | ≤ 0.5
85 | U2C A20C C29G A36C G52C A57U | ≤ 0.5
86 | U2C A36G C61G U64C | ≤ 0.5
87 | U2C A15G G44A G50C A70G | ≤ 0.5
88 | U2C G17A U19C G50C G56C | ≤ 0.5
89 | U2C A43U U47C | 0.749
90 | U2C G10C A14U G38C | ≤ 0.5
91 | U2C G25A | 0.943
92 | U2C G25C | 0.953
93 | U2C A65U | 1.05
94 | U2C C24U C60A | ≤ 0.5
95 | U2C G18A C24A U28A U32C | ≤ 0.5
96 | U2C C11G C46A A57U | ≤ 0.5

Row | Variant | yeast fitness
97 | U2C A37U A43U | 0.568
98 | U2C C5A C30G | ≤ 0.5
99 | U2C C31G G58A C61G U64G A69C | ≤ 0.5
100 | U2C G17C G23C G25C U35A A42U A70G | ≤ 0.5
101 | U2C C27A G41A C49A U53C U54C U64C | ≤ 0.5
102 | U2C C4G C22U C30A | ≤ 0.5
103 | U2C A57C A69U | 0.578
104 | U2C A40G A43U A45C A57G A65C | 0.52
105 | U2C G12A A36U | ≤ 0.5
106 | U2C C5A G10C G12A G23A | ≤ 0.5
107 | U2C C27G U28A A43U | 0.629
108 | U2C C55A G56C G67C | ≤ 0.5
109 | U2C C5G A45C A69U | 0.549
110 | U2C A20U A45G | ≤ 0.5
111 | U2C A15U A20U | ≤ 0.5
112 | U2C G9C U28C G50C A57C A69U | ≤ 0.5
113 | U2C C4G | 0.965
114 | U2C C4A | 0.877
115 | U2C C22G U53C | 0.504
116 | U2C A43U G50A U54G G68C | ≤ 0.5
117 | U2C C29U C34U A57C U64C | ≤ 0.5
118 | U2C A21U A40C G56C | 0.66
119 | U2C A14G G18A U32A G44A G56C | ≤ 0.5
120 | U2C G38A C55A | ≤ 0.5

Row | Variant | yeast fitness
121 | U2C A20C A65U | 0.641
122 | U2C C11A A40C | 0.553
123 | U2C C30U A37C G38C U54A | ≤ 0.5
124 | U2C G23A C46U | 0.528
125 | U2C C24U U26A U28G U54G | ≤ 0.5
126 | U2C G10C A36C | 0.587
127 | U2C A15C U19C C22G C34U G39C C62U A65C | ≤ 0.5
128 | U2C C27G A43U A45U A69U | ≤ 0.5
129 | U2C A45C | 1.01
130 | U2C A45G | 0.883
131 | U2C C5G C46U A70G | 0.994
132 | U2C A14U C31U C62G | ≤ 0.5
133 | U2C C31U A57U | 0.535
134 | U2C G18C C30U C61G | ≤ 0.5
135 | U2C C31G G58A | ≤ 0.5
136 | U2C G10A C46G G50A | ≤ 0.5
137 | U2C C24G A42U | ≤ 0.5
138 | U2C A42G C55U | ≤ 0.5
139 | U2C A37G C55G U64A | ≤ 0.5
140 | U2C A36U | 0.682
141 | U2C A36G | 0.907
142 | U2C A36C | 0.543
143 | U2C C22G A36G | 0.651
144 | U2C A40G A43U A45C | ≤ 0.5

Row | Variant | yeast fitness
145 | U2C C22G A37C A45U G67A | ≤ 0.5
146 | U2C C11G C24A C55A | 0.786
147 | U2C C11G U19G | ≤ 0.5
148 | U2C C31G C62A | 0.532
149 | U2C C22A | 0.927
150 | U2C C33G C34U C49U | ≤ 0.5
151 | U2C G18A C24U A42G G68A | ≤ 0.5
152 | U2C C11G A14C C61U U64A | 0.623
153 | U2C C24G C30U C62U | ≤ 0.5
154 | U2C C5U A15U | 0.568
155 | U2C A14G C46U C60A | ≤ 0.5
156 | U2C G25C C31U U32A | ≤ 0.5
157 | U2C G10A C30U | 0.629
158 | U2C A14G G18A U32A C66G | ≤ 0.5
159 | U2C A36U C46G A69U | 0.517
160 | U2C A15G | 0.91
161 | U2C G10C C11U C34A A37C | 0.609
162 | U2C A40C G48A | 0.751
163 | U2C C24U U59C | 0.537
164 | U2C A20U A69C | 0.636
165 | U2C C49U C62U | 0.521
166 | U2C C5G G44A C46A G52A C66U | ≤ 0.5
167 | U2C C49G A65G | 0.594
